In series [1] the target is Amyloid-beta precursor protein (Homo sapiens) (UniProt P05067). Put plainly: Inhibition of amyloid beta (1 to 42) peptide (unknown origin) self aggregation-induced cytotoxicity in E17 Sprague-Dawley rat primary cortical neurons assessed as neuroprotective activity by measuring increase in cell viability at 1 uM after 24 hrs by MTT assay. The procedure, abridged:
(§1)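 Rat E17 primary cortical neurons after 9 days in culture. Aβ1-42 samples, prepared as for the dot blot (± Cu2+, ± compound), added to the cultures at 1 µM for 24 h. Viability by MTT, normalized to the vehicle group. EGCG and clioquinol as positive controls.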

Series [2] is described as follows: Inhibition of Cu2+-mediated amyloid beta (1 to 42) peptide-induced cytotoxicity in E17 Sprague-Dawley rat primary cortical neurons assessed as neuroprotective activity by measuring increase in cell viability at 1 uM after 24 hrs by MTT assay. In a few lines:
as §1

Series [3] deals with T1, Amine oxidase [flavin-containing] B (Homo sapiens, UniProt P27338).
T1 sequence (P27338 whole entry): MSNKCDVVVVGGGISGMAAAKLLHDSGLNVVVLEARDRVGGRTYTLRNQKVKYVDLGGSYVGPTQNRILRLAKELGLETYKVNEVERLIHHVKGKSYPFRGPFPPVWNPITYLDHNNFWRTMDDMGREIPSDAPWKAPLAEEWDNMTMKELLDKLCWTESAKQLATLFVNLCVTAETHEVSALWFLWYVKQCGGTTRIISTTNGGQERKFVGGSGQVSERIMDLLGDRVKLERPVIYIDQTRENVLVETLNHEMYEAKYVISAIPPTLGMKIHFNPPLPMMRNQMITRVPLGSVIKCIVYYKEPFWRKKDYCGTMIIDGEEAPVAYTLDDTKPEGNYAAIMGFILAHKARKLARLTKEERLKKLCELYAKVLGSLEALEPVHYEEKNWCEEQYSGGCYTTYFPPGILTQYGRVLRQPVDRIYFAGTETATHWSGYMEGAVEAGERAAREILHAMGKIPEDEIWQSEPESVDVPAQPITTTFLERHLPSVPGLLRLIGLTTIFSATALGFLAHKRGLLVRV

Series [4] in a line: Inhibition of Cu2+-induced amyloid beta (1 to 42 residues) (unknown origin) aggregation assessed as reduction in amyloid beta fibril load at 50 uM after 24 hrs by phosphotungstic acid staining-based transmission electron microscopic method. The procedure, abridged:
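Aβ1-42 (25 µM) ± CuCl2 (25 µM) ± compound (50 µM) in HEPES/NaCl pH 6.6, incubated 24 h at 37 °C. Aliquots placed on carbon-coated copper grids for 30 min, stained 20 s with 2% phosphotungstic acid, imaged by TEM. Clioquinol as comparator.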

The nature of series [5]: Antioxidant activity assessed as inhibition of Cu2+-mediated redox cycling induced hydroxyl radicals generation at 15 uM in presence of ascorbate by fluorescence assay. The procedure, abridged:
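Hydroxyl radicals from Cu(II) (5 µM) and ascorbate (150 µM), with deferoxamine 1 µM, in PBS (20 mM, 100 mM NaCl, pH 7.4, 0.1% methanol). Ligand at 15 µM, with EDTA as positive control. Conversion of coumarin-3-carboxylic acid (50 µM) to fluorescent 7-hydroxy-CCA followed at 37 °C (ex 395/em 450 nm). Run in triplicate.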

Series [6] is described as follows: Inhibition of Cu2+-mediated amyloid beta (1 to 42) (unknown origin) aggregation at 50 uM after 24 hrs by dot blot assay. In a few lines:
(§2)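 Aβ1-42 (2000 µM stock in 1% ammonium hydroxide) diluted in […], pH 6.6. Peptide 25 µM ± Cu(II) 25 µM ± compound 50 µM, incubated 37 °C for 24 h. Samples spotted on nitrocellulose, blocked in 5% milk, probed overnight at 4 °C with A11 (oligomers) or 6E10 (total Aβ), HRP secondary, densitometry. N = 4, mean ± SEM; EGCG control.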

For series [7], the system named is Cortical neurone. Put plainly: Cytotoxicity against E17 Sprague-Dawley rat primary cortical neurons at 10 to 30 uM after 24 hrs by MTT assay. In kind it is cell-based.
The nature of series [8]: Metal chelating activity assessed as compound-Cu2+ complex formation at 40 uM in presence of CuCl2 after 30 mins by UV-visible spectrophotometric analysis. The procedure, abridged:
(§3)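 UV–vis spectra (200–500 nm) of compound at 40 µM final, alone or with CuCl2, FeSO4, FeCl3 or ZnCl2 (20 µM final), after 30 min in 20 mM HEPES, 150 mM NaCl, pH 7.4, at room temperature.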

Series [9] is described as follows: Metal chelating activity assessed as compound-Fe2+ complex formation at 40 uM in presence of FeSO4 after 30 mins by UV-visible spectrophotometric analysis. In a few lines: as §3
Series [10] has as its target Butyrylcholinesterase (Rattus norvegicus) (UniProt Q9JKC1). Put plainly: Inhibition of BuChE in rat serum at 40 uM using butyrylthiocholine iodide as substrate after 20 mins by Ellman's method.
Another series has as its target Butyrylcholinesterase (Rattus norvegicus, UniProt Q9JKC1). The experiment in a line: Inhibition of BuChE in rat serum using butyrylthiocholine iodide as substrate after 20 mins by Ellman's method.
A further series concerns Mus musculus. The experiment in a line: Reversal of scopolamine-induced dementia in ICR mouse assessed as decrease in frequent error incidences at 30 mg/kg, po administered 40 mins prior to scopolamine-challenge by water maze test. In kind it is functional, organism-based. The procedure, abridged: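 Test compound as HCl salt, 30 mg/kg intragastric, given 40 min before scopolamine (4.5 mg/kg i.p.), which was given 20 min before the water maze. Escape latency and errors (entries into no-exit paths) recorded; mean ± SEM.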

Series [11] is described as follows: Antioxidant activity assessed as trolox equivalent of AAPH radical scavenging activity preincubated for 10 mins followed by AAPH addition measured every 2 mins for 180 mins by ORAC-FL assay. The format is functional. The procedure, abridged:
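Compound at 20 µM (diluted from 10 mM DMSO stock in 75 mM phosphate, pH 7.4) with fluorescein (0.117 µM diluted) for 10 min at 37 °C, then AAPH (40 mM solution) added. Fluorescence (ex 485/em 535) read every 2 min for 180 min. […] Triplicate wells, ≥3 runs.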

Series [12] in a line: Inhibition of Cu2+-induced amyloid beta (1 to 42 residues) (unknown origin) aggregation at 50 uM incubated at 37 degC for 24 hrs by dot immunoblot assay. The procedure, abridged:
as §2

For series [13], the system named is Cortical neurone. The experiment in a line: Cytotoxicity against E17 Sprague-Dawley rat primary cortical neurons at 100 uM after 24 hrs by MTT assay relative to donepezil. The format is cell-based. In a few lines: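 Primary cortical neurons from E17 SD rat embryos, trypsin-dissociated and cultured 9 days in neurobasal/B27 on poly-L-lysine (3×10^4 cells/well). Treated at 10, 30 and 100 µM for 24 h, with donepezil as reference. MTT (5 mg/mL, 10 µL) for 4 h at 37 °C, absorbance 490 nm, viability as % of vehicle-treated cells; mean ± SEM.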

The source made the active and inactive calls. No cut-off for these calls is given here.

Chain of Amyloid-beta precursor protein (Homo sapiens) (P05067 whole entry): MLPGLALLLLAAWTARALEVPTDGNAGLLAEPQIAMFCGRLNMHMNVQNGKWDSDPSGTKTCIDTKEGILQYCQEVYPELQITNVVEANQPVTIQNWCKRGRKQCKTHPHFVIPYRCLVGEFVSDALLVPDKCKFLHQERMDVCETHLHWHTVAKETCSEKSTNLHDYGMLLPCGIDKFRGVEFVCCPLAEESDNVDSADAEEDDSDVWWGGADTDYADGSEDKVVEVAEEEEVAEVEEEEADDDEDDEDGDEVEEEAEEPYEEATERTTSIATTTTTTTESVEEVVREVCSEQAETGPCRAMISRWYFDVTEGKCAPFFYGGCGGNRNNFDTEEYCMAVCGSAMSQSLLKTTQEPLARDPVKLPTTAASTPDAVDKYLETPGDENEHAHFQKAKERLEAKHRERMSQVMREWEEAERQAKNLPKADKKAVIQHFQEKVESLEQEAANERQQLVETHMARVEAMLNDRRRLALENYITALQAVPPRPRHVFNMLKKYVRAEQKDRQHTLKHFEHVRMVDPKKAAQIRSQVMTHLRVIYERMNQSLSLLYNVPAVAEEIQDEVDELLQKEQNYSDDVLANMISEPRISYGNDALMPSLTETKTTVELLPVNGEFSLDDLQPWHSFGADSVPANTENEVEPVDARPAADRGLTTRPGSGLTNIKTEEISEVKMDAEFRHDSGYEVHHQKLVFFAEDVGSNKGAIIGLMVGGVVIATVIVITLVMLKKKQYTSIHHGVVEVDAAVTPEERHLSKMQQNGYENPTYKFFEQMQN
Chain of Butyrylcholinesterase (Rattus norvegicus) (Q9JKC1 as listed by the source): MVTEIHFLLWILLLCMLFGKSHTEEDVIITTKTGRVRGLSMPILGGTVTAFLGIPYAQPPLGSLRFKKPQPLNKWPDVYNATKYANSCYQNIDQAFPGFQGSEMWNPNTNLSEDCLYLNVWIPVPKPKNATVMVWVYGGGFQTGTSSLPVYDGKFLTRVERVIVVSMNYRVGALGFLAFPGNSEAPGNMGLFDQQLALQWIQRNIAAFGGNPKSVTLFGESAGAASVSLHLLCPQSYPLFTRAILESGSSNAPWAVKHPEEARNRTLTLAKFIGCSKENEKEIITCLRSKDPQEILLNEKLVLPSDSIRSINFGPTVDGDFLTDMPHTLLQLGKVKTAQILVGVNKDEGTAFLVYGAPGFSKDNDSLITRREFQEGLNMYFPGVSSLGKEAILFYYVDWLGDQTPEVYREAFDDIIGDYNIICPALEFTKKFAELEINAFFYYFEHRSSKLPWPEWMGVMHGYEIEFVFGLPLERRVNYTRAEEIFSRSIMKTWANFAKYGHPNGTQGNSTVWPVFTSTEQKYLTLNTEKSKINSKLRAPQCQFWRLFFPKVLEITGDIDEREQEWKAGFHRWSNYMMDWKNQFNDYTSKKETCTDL
Chain of Butyrylcholinesterase (Q9JKC1 whole entry): as the sequence (Q9JKC1 as listed by the source) above

Consider `C#CCN(C)Cc1cn(-c2cc(NC(=S)NCC)ncn2)cn1`, for which the outcome in series [1] and in series [9] was inactive. Further, the outcome (in [2]; in [5]; in [8]; with Mus musculus) was Active. Also, the 50% inhibitory concentration (IC50) in [3] is 1430 nM; at Butyrylcholinesterase, over 40000 nM. For the same molecule, the inhibition entry in [4], in [6] and in [12] was “Active” each time. Besides, the Activity result with Cortical neurone [7] and in the series on Cortical neurone [13] was “Non-Toxic” throughout. In series [10], this molecule yielded an inhibition of 12.6%. Moreover, in [11], the Activity (umolequiv/umol) was 1.13.

For the origin of these results see ChEMBL document CHEMBL4138195, “Discovery of novel propargylamine-modified 4-aminoalkyl imidazole substituted pyrimidinylthiourea derivatives as multifunctional agents for the treatment of Alzheimer's disease” (Eur J Med Chem, 2018).
